# Laboratory results published in ChEMBL document CHEMBL1156637, “Bioactive 5alpha-pregnane-type steroidal alkaloids from Sarcococca hookeriana” (J Nat Prod, 2008).
# The source made the active and inactive calls. The rule behind the calls is not given here.
# Legend:
# [1] = target: Acetylcholinesterase (Homo sapiens, UniProt P22303); test: Inhibition of acetylcholinesterase
# [2] = target: Cholinesterase (Homo sapiens, UniProt P06276); test: Inhibition of butyrylcholinesterase
# Procedure, shortened: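 In vitro enzyme inhibition assay, reported as IC50 with the standard error of the mean from five assays.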
# [3] = test system: Bacillus subtilis; test: Antibacterial activity against Bacillus subtilis assessed as zone of inhibition at 1.0 mg/mL by agar well diffusion method; assay type: functional; conditions: read-out: IZ
# Procedure, shortened: (§1)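 Agar well diffusion with pure compounds loaded into wells at 1.0 mg/mL. Zone of inhibition read in mm. Ampicillin is the reference for Gram-positive strains and gentamicin for Gram-negative strains.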
# [4] = test system: Micrococcus luteus; test: Antibacterial activity against Micrococcus luteus assessed as zone of inhibition at 1.0 mg/mL by agar well diffusion method; assay type: functional; conditions: for zone of inhibition at 1000 µg/mL: read-out: IZ; procedure, shortened: as §1
# [5] = test system: Enterococcus faecalis; test: Antibacterial activity against Streptococcus faecalis assessed as zone of inhibition at 1.0 mg/mL by agar well diffusion method; assay type: functional; conditions: for zone of inhibition at 1000 µg/mL: read-out: IZ; procedure, shortened: as §1
# [6] = test system: Pseudomonas; test: Antibacterial activity against Pseudomonas pallida assessed as zone of inhibition at 1.0 mg/mL by agar well diffusion method; assay type: functional; conditions: for zone of inhibition at 1000 µg/mL: read-out: IZ; procedure, shortened: as §1
# [7] = test system: Bacillus subtilis; test: Antibacterial activity against Bacillus subtilis by agar well diffusion method; assay type: functional
# [8] = test system: Micrococcus luteus; test: Antibacterial activity against Micrococcus luteus by agar well diffusion method; assay type: functional
# [9] = test system: Pseudomonas; test: Antibacterial activity against Pseudomonas pallida by agar well diffusion method; assay type: functional
# [10] = test system: Leishmania major; test: Antileishmanial activity against Leishmania major; assay type: functional, organism-based
# [11] = test system: Bacillus subtilis; test: Antibacterial activity against Bacillus subtilis assessed as zone of inhibition at 0.25 mg/mL by agar well diffusion method; assay type: functional; conditions: read-out: IZ
# Procedure, shortened: (§2)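 Reference antibiotic (ampicillin for these Gram-positive strains) tested by agar well diffusion at 0.25 mg/mL. Inhibition zone diameter recorded in mm.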
# [12] = test system: Micrococcus luteus; test: Antibacterial activity against Micrococcus luteus assessed as zone of inhibition at 0.25 mg/mL by agar well diffusion method; assay type: functional; conditions: read-out: IZ; procedure, shortened: as §2
# [13] = test system: Enterococcus faecalis; test: Antibacterial activity against Streptococcus faecalis assessed as zone of inhibition at 0.25 mg/mL by agar well diffusion method; assay type: functional; conditions: read-out: IZ; procedure, shortened: as §2
# Sequence of Acetylcholinesterase (P22303 whole entry): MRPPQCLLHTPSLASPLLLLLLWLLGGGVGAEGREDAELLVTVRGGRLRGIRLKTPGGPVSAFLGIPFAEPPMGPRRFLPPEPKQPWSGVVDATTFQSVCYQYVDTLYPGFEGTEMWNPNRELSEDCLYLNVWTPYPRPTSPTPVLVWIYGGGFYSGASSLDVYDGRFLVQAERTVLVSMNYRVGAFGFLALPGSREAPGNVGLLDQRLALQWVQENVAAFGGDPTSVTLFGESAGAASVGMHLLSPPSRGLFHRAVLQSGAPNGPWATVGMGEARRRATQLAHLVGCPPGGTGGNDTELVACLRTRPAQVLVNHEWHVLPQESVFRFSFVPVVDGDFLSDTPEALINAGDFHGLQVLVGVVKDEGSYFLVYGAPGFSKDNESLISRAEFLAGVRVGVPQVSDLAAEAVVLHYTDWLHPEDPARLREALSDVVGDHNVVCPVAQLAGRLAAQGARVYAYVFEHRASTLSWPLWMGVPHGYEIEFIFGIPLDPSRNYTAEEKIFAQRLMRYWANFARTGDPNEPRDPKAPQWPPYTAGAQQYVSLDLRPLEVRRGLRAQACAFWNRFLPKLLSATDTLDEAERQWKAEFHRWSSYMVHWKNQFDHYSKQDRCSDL
# Sequence of Cholinesterase (P06276 whole entry): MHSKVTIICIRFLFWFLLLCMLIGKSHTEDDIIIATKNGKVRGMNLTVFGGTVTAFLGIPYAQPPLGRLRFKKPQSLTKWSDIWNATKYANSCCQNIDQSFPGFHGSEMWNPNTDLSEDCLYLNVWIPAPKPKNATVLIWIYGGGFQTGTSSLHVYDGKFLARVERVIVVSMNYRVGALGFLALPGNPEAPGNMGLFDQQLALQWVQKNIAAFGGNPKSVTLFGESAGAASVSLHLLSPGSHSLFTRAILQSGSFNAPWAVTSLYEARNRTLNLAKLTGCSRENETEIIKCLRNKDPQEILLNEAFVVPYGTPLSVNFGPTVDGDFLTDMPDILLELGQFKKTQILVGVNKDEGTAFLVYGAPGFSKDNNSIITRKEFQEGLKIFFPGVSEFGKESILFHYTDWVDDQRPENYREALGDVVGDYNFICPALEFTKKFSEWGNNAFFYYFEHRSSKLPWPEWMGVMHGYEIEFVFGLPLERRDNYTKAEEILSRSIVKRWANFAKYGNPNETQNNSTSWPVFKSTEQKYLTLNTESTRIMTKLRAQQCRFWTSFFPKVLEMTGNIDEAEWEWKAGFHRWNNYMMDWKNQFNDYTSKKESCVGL
Structure (SMILES),IC50 [10] [µM],IC50 [1] [µM],IC50 [2] [µM],zone of inhibition at 1000 µg/mL [3] [mm],zone of inhibition at 1000 µg/mL [4] [mm],zone of inhibition at 1000 µg/mL [5] [mm],zone of inhibition at 1000 µg/mL [6] [mm],MIC [7] [µM],MIC [8] [µM],MIC [9] [µM],Activity [4],Activity [5],Activity [6],zone of inhibition at 250 µg/mL [11] [mm],zone of inhibition at 250 µg/mL [12] [mm],zone of inhibition at 250 µg/mL [13] [mm]
C[C@@H]([C@H]1CC[C@H]2[C@@H]3CC[C@H]4C[C@@H](N(C)C)CC[C@]4(C)[C@H]3CC[C@]12C)N(C)C,,22.1,1.6,19,11,8,14.5,83.5,167,167,,,,,,
CN[C@@H](C)[C@H]1CC[C@H]2[C@@H]3CC=C4C(=O)[C@@H](NC(=O)C=C(C)C)CC[C@]4(C)[C@H]3CC[C@]12C,,9.9,0.6,9,,,,568,,,inactive,inactive,inactive,,,
C[C@@H]1[C@H](O)[C@@H](C)/C=C/C=C/C=C/C=C/C=C/C=C/C=C/[C@H](O[C@@H]2O[C@H](C)[C@@H](O)[C@H](N)[C@@H]2O)C[C@@H]2O[C@](O)(C[C@@H](O)C[C@@H](O)[C@H](O)CC[C@@H](O)C[C@@H](O)CC(=O)O[C@H]1C)C[C@H](O)[C@H]2C(=O)O [AMPHOTERICIN B],0.5,,,,,,,,,,,,,,,
CC1(C)S[C@@H]2[C@H](NC(=O)[C@H](N)c3ccccc3)C(=O)N2[C@H]1C(=O)O [AMPICILLIN],,,,,,,,89.7,5.6,,,,,29,26,25
C[C@@H]([C@H]1CC[C@H]2[C@@H]3CC[C@H]4C[C@@H](N)CC[C@]4(C)[C@H]3CC[C@]12C)N(C)C [CHONEMORPHINE],,28,0.5,16.5,11.5,10,14,90.3,90.3,181,,,,,,
C[C@@H]([C@H]1CC[C@H]2[C@@H]3CC[C@H]4C(=O)C(NC=O)=CC[C@]4(C)[C@H]3CC[C@]12C)N(C)C [HOOKERIANAMIDE H],22.4,,,11.5,11,,,324,324,,,inactive,inactive,,,
CC(C)=CC(=O)N[C@H]1CC[C@@]2(C)[C@@H](CC[C@@H]3[C@@H]2CC[C@]2(C)C([C@H](C)N(C)C)=CC[C@@H]32)[C@H]1O [HOOKERIANAMIDE J],11.3,48.5,0.8,15,,,12,141,,70.7,inactive,inactive,,,,
C[C@@H]([C@H]1CC=C2[C@@H]3CCC4=C[C@@H](N(C)C)CC[C@]4(C)[C@H]3CC[C@@]21C)N(C)C [HOOKERIANAMIDE K],6.8,24.2,4,13,9.5,10,10.5,338,651,169,,,,,,
C/C=C(\C)C(=O)N[C@H]1CC[C@]2(C)[C@H]3CC[C@]4(C)[C@@H]([C@H](C)NC)CC[C@H]4[C@@H]3CC[C@H]2[C@H]1OC(C)=O [SARCOVAGINE C],1.5,8.1,0.4,20,13.5,12,17.5,64.3,64.3,32.1,,,,,,

# Further lines, with some results ahead:
IC50 [10] [µM],Structure (SMILES),IC50 [1] [µM],IC50 [2] [µM],zone of inhibition at 1000 µg/mL [3] [mm],zone of inhibition at 1000 µg/mL [4] [mm],zone of inhibition at 1000 µg/mL [5] [mm],zone of inhibition at 1000 µg/mL [6] [mm],MIC [7] [µM],MIC [8] [µM],MIC [9] [µM],Activity [4],Activity [5],Activity [6],zone of inhibition at 250 µg/mL [11] [mm],zone of inhibition at 250 µg/mL [12] [mm],zone of inhibition at 250 µg/mL [13] [mm]
21.3,C/C=C(\C)C(=O)NC1=CC[C@@]2(C)C(=CC[C@H]3[C@@H]4CC[C@H]([C@H](C)NC)[C@@]4(C)CC[C@@H]32)C1=O,,,20,12.5,10,16.5,35.6,143,35.6,,,,,,
8.8,CN[C@@H](C)[C@H]1CC[C@H]2[C@@H]3CC[C@H]4C[C@@H](N(C)C(=O)c5ccccc5)CC[C@]4(C)[C@H]3CC[C@]12C [HOOKERIANAMIDE I],,,17.5,18,8,18.5,69.4,34.7,69.4,,,,,,
7.5,N=C(N)c1ccc(OCCCCCOc2ccc(C(=N)N)cc2)cc1 [PENTAMIDINE],,,,,,,,,,,,,,,
3.3,CN[C@@H](C)[C@H]1CC[C@H]2[C@@H]3CC[C@H]4[C@@H](OC(C)=O)[C@@H](NC(=O)C=C(C)C)CC[C@]4(C)[C@H]3CC[C@]12C [VAGENINE A],,,17,,10,13.5,64.3,,64.3,inactive,,,,,
